# Experimental data as given in ChEMBL document CHEMBL1125417, “Development of a series of phenyltetrazole leukotriene D4 (LTD4) receptor antagonists” (J Med Chem, 1992).
# The source made the active and inactive calls. The calls are words filed in the database; no cut-off is given here.
# Tests used:
# [1] = target: T1, Cysteinyl leukotriene receptor 1 (Cavia porcellus) (UniProt Q2NNR5); assay: Antagonistic activity against leukotriene D4 (LTD4) receptor; type: functional
# T1 sequence (whole entry): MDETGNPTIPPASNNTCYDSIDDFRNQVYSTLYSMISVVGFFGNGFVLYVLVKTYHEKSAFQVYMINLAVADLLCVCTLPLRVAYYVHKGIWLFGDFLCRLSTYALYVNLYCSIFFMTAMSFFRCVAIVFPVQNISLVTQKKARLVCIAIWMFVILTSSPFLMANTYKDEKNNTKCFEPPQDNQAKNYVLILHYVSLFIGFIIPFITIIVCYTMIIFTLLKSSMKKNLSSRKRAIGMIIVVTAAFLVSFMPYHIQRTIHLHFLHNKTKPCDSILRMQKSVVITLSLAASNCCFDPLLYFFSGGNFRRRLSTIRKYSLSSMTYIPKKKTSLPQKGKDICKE
# Method in brief: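 Isolated tissue strips in baths of physiological salt solution (mM: NaCl 118.2, NaHCO₃ 24.8, dextrose 10.0, Ca²⁺ 1.2) at 37 °C, gassed with 95% O₂/5% CO₂, under 0.5 g resting tension. Cumulative LTD₄ concentration–response curves were recorded. Each antagonist was in contact with the tissue for 30 min before the final LTD₄ curve.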
# [2] = tested on: Cysteinyl leukotriene receptor 1 (Cavia porcellus); assay: Antagonist activity tested against Cysteinyl leukotriene D4 receptor
Compound,pKB [1],pKB [2]
c1ccc(CCCCOc2ccc(-c3nnn(CCCCCCc4nnn[nH]4)n3)cc2)cc1,,6.24
O=C(O)c1cccc(Cn2nnc(-c3cccc(CSc4ccc5ccccc5n4)c3)n2)c1,,5.62
c1ccc(CCCCOc2ccc(-c3nn[nH]n3)cc2)cc1,,5.92
c1ccc(CCCCOc2ccc(-c3nnn(CCCCc4nnn[nH]4)n3)cc2)cc1,,6.91
c1ccc(CCCCOc2cccc(-c3nnn(CCCCc4nnn[nH]4)n3)c2)cc1,,5.38
c1cc(CSc2ccc3ccccc3n2)cc(-c2nnn(CCCCc3nnn[nH]3)n2)c1,,6.57
FC(F)(F)CCCCCOc1ccc(-c2nnn(CCCCc3nnn[nH]3)n2)cc1,5.82,
c1ccc(CCOc2ccc(-c3nnn(CCCCc4nnn[nH]4)n3)cc2)cc1,,6.51
c1ccc(CCCCCOc2ccc(-c3nnn(CCCCc4nnn[nH]4)n3)cc2)cc1,,5.9
O=C(O)c1cccc(Cn2nnnc2-c2cccc(CSc3ccc4ccccc4n3)c2)c1,,6.2
O=C(O)CCCCn1nnc(-c2ccc(OCCCCc3ccccc3)cc2)n1,5.97,
c1ccc(CCCCOc2ccc(-c3nnn(CCCCCCCCc4nnn[nH]4)n3)cc2)cc1,,5.7
Cc1ccccc1S(=O)(=O)NC(=O)NC(=O)CCCCn1nnc(-c2ccc(OCCCCc3ccccc3)cc2)n1,,5.86
N#CNC(=O)CCCCn1nnc(-c2ccc(OCCCCc3ccccc3)cc2)n1,,6.1
c1cc(-c2nnn(CCCCc3nnn[nH]3)n2)ccc1OCCCCc1nn[nH]n1,,inactive
c1ccc(CCCCOc2ccc(-c3nnn(CCCCCCCc4nnn[nH]4)n3)cc2)cc1,,5.96
c1ccc(CCCOc2ccc(-c3nnn(CCCCc4nnn[nH]4)n3)cc2)cc1,,6.79
c1ccc(CCCCn2nnc(-c3ccc(OCCCCc4nnn[nH]4)cc3)n2)cc1,,5.8
c1ccc(CCCCOc2ccc(-c3nnn(CCCCCc4nnn[nH]4)n3)cc2)cc1,6.54,
FC(F)(F)CCCCOc1ccc(-c2nnn(CCCCc3nnn[nH]3)n2)cc1,,5.92
c1ccc2oc(COc3ccc(-c4nnn(CCCCc5nnn[nH]5)n4)cc3)cc2c1,6.36,

# Now from value to compound:
pKB [1],pKB [2],Compound
5.83,,c1ccc(CCCCCCOc2ccc(-c3nnn(CCCCc4nnn[nH]4)n3)cc2)cc1
,5.88,O=C(O)c1ccc(Cn2nnc(-c3cccc(CSc4ccc5ccccc5n4)c3)n2)cc1
6.68,,c1ccc2nc(COc3ccc(-c4nnn(CCCCc5nnn[nH]5)n4)cc3)ccc2c1
5.43,,FC(F)(F)CCCCCCCOc1ccc(-c2nnn(CCCCc3nnn[nH]3)n2)cc1
5.41,,NC(=O)CCCCn1nnc(-c2ccc(OCCCCc3ccccc3)cc2)n1
,5.87,O=C(O)c1ccccc1Cn1nnc(-c2ccc(CSc3ccc4ccccc4n3)cc2)n1
,5.92,Cc1ccccc1S(=O)(=O)NC(=O)CCCCn1nnc(-c2ccc(OCCCCc3ccccc3)cc2)n1
,6.31,c1ccc(CCCCOc2ccc(-c3nnnn3CCCCc3nnn[nH]3)cc2)cc1
5.09,,CCCCCCCCCCOc1ccc(-c2nnn(CCCCc3nnn[nH]3)n2)cc1
6.86,,c1ccc(CCCCOc2ccc(-c3nnn(CCCc4nnn[nH]4)n3)cc2)cc1
,5.52,CCCOc1ccc(-c2nnn(CCCCc3nnn[nH]3)n2)cc1
,7.02,O=C(O)c1ccccc1Cn1nnc(-c2cccc(CSc3ccc4ccccc4n3)c2)n1
